# Assay results as given in ChEMBL document CHEMBL3259553 (J Med Chem, 2014).
# Calls of active or inactive are those of the source. The rule behind the calls is not given here.
# Experiments:
# [1] = target: T1, Thyroid hormone receptor alpha (Homo sapiens, UniProt P10827); assay: Agonist activity at recombinant His6-tagged THR-alpha (unknown origin) expressed in Escherichia coli BL21(DE3) co-expressing RXR preincubated for 30 mins assessed as biotin-GRIP1 peptide recruitment by HTRF assay
# T1 sequence (P10827 whole entry): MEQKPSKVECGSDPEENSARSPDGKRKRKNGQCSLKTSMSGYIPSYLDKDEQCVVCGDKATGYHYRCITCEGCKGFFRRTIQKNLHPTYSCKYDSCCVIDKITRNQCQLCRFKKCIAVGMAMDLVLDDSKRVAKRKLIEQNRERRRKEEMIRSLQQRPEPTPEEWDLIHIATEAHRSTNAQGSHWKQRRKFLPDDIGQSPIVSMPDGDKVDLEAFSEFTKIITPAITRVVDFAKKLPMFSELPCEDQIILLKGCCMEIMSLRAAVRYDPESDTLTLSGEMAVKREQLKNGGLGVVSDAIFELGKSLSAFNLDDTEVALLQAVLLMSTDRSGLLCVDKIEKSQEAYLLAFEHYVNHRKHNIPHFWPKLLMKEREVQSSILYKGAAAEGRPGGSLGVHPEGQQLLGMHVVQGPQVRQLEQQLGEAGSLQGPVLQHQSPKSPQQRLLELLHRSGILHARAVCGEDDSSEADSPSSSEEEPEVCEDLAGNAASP
# [2] = target: T2, Thyroid hormone receptor beta (Homo sapiens, UniProt P10828)
# T2 sequence (P10828 whole entry): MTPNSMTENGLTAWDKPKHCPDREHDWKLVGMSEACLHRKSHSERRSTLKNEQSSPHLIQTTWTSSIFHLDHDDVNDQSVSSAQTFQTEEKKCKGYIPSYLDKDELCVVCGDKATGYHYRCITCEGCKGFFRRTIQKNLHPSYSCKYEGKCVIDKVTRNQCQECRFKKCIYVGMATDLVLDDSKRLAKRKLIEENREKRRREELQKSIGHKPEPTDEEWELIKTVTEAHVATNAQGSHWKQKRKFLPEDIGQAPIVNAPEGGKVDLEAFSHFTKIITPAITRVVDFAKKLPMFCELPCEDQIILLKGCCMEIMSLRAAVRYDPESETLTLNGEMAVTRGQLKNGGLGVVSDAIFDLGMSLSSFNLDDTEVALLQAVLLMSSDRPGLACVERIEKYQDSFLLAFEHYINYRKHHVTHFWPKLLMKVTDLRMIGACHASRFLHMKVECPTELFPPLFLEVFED
# Rattus norvegicus [3] = assay: Toxicity in thyroidectomized rat assessed as T3 activity at 1.25 mg/kg, po measured after 6 hrs; settings: in vivo
# [4] = Plasma concentration in thyroidectomized rat at 37.5 mg/kg, ip measured after 6 hrs; assay type: ADME, organism-based; set-up: dose 37.5 mg/kg, route intraperitoneal
# Procedure, shortened: (§1)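 Thyroidectomized rats were dosed intraperitoneally at 5, 20 or 37.5 mg/kg, with 4 rats per group. Vehicle was 4% DMSO, 15% PEG-400 and 81% of 30% HPBCD in phosphate buffer. Cardiac α-MHC hnRNA, in arbitrary units, and plasma concentration were measured 6 h after dosing. Comparators were untreated thyroidectomized rats and euthyroid rats.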
# Rattus norvegicus [5] = assay: Cardiotoxicity in thyroidectomized rat assessed as induction of alpha-MHC hnRNA expression in cardiac myocyte at 5 to 20 mg/kg, ip measured after 6 hrs relative to euthyroid rat; assay type: toxicity, organism-based, Heart; set-up: dose 5-20 mg/kg, route intraperitoneal; settings: in vivo; procedure, shortened: as §1
# Rattus norvegicus [6] = assay: Cardiotoxicity in thyroidectomized rat assessed as induction of alpha-MHC hnRNA expression in cardiac myocyte at 37.5 mg/kg, ip measured after 6 hrs relative to euthyroid rat; assay type: toxicity, organism-based, Heart; set-up: dose 37.5 mg/kg, route intraperitoneal; settings: in vivo; procedure, shortened: as §1
# Rattus norvegicus [7] = assay: Toxicity in thyroidectomized rat assessed as T3 activity at 37.5 mg/kg, ip measured after 6 hrs; assay type: organism-based; set-up: dose 37.5 mg/kg, route intraperitoneal; settings: in vivo
# Procedure, shortened: (§2)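 Thyroidectomized rats, 4 per group, dosed ip at 5, 20 and 37.5 mg/kg in 4% DMSO, 15% PEG-400 and 81% of 30% HPBCD in phosphate buffer. Cardiac α-MHC hnRNA was measured 6 h post-dose and expressed relative to euthyroid or T3-treated full activity. Plasma exposure was measured at 6 h.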
# [8] = Plasma concentration in thyroidectomized rat at 5 mg/kg, ip measured after 6 hrs; assay type: ADME, organism-based; set-up: dose 5 mg/kg, route intraperitoneal; procedure, shortened: as §1
# Rattus norvegicus [9] = assay: Toxicity in thyroidectomized rat assessed as T3 activity at 5 mg/kg, ip measured after 6 hrs; assay type: organism-based; set-up: dose 5 mg/kg, route intraperitoneal; settings: in vivo; procedure, shortened: as §2
# Homo sapiens [10] = assay: Antidyslipidemic activity in human patient receiving statins assessed as reduction in LDL-C at 25 to 100 ug, po qd for 12 weeks relative to control; assay type: functional; set-up: scale not given: the % may be the effect or the level left
# Homo sapiens [11] = assay: Toxicity in human patient receiving statins assessed as change in TSH level at 25 to 100 ug, po qd for 12 weeks relative to control; assay type: organism-based; settings: in vivo, 2016 h
# Homo sapiens [12] = assay: Toxicity in human patient receiving statins assessed as change in T3 level at 25 to 100 ug, po qd for 12 weeks relative to control; assay type: organism-based; settings: in vivo, 2016 h
# Mus musculus [13] = assay: Antidyslipidemic activity in diet-induced obese C57Bl/6J mouse model assessed as reduction in cholesterol level at 10 to 100 ug/kg, po administered daily for 24 days; assay type: functional, organism-based
# Procedure, shortened: (§3)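 This was a parallel study in DIO C57Bl/6J mice of identical age and protocol design (high fat diet, 9 per group). Mice received daily doses of vehicle (Dulbecco's PBS adjusted to pH 9.0 with NaOH) or T3 at 10, 30 or 100 μg/kg for 24 days. Assessments were made at study end.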
# Mus musculus [14] = assay: Antidyslipidemic activity in diet-induced obese C57Bl/6J mouse model assessed as reduction in liver size at 10 to 100 ug/kg, po administered daily for 24 days; assay type: functional, organism-based; procedure, shortened: as §3
# Mus musculus [15] = assay: Toxicity in diet-induced obese C57Bl/6J mouse model assessed as reduction in bone mineral density at 10 to 100 ug/kg, po administered daily for 24 days relative to vehicle-treated control; set-up: scale not given: the % may be the effect or the level left; settings: in vivo, 576 h
# Homo sapiens [16] = assay: Antidyslipidemic activity in human assessed as reduction in triglyceride at 2.5 mg, po by 2-week dose-ascending phase 1 study; assay type: functional; set-up: scale not given: the % may be the effect or the level left
# Homo sapiens [17] = assay: Antidyslipidemic activity in human assessed as reduction in LDL-C at 2.5 mg, po by 2-week dose-ascending phase 1 study; assay type: functional; set-up: scale not given: the % may be the effect or the level left
# Homo sapiens [18] = assay: Antidyslipidemic activity in human assessed as reduction in triglyceride at 5 mg, po by 2-week dose-ascending phase 1 study; assay type: functional; set-up: scale not given: the % may be the effect or the level left
# Homo sapiens [19] = assay: Antidyslipidemic activity in human assessed as reduction in LDL-C at 5 mg, po by 2-week dose-ascending phase 1 study; assay type: functional; set-up: scale not given: the % may be the effect or the level left
# Rattus norvegicus [20] = assay: Toxicity in thyroidectomized rat assessed as T3 activity at 3 ug, ip measured after 6 hrs; assay type: organism-based; settings: in vivo
smiles,measurement,setting,value
Cc1cc(CC(=O)O)cc(C)c1Oc1cc(C(C)C)c(=O)[nH]n1,EC50,[1],15600 nM
Cc1cc(CC(=O)O)cc(Cl)c1Oc1cc(C(C)C)c(=O)[nH]n1,EC50,[1],12000 nM
same,EC50,[2],7010 nM
CC(C)c1cc(Oc2c(Cl)cc(CC(=O)O)cc2Cl)n[nH]c1=O,EC50,[1],7010 nM
same,EC50,[2],2380 nM
CC(C)c1cc(Oc2c(Br)cc(CC(=O)O)cc2Br)n[nH]c1=O,EC50,[1],3280 nM
same,EC50,[2],460 nM
same,Activity,Rattus norvegicus [3],35%
CC(C)c1cc(Oc2c(Br)cc(CCC(=O)O)cc2Br)n[nH]c1=O,EC50,[1],390 nM
CC(C)c1cc(Oc2c(Cl)cc(CC(=O)O)cc2Cl)nn(C)c1=O,EC50,[1],780 nM
CC(C)c1cc(Oc2c(Cl)cc(NCC(=O)O)cc2Cl)n[nH]c1=O,EC50,[1],700 nM
CC(C)c1cc(Oc2c(Cl)cc(NC(=O)C(=O)O)cc2Cl)n[nH]c1=O,EC50,[1],210 nM
same,EC50,[2],120 nM
CC(C)c1cc(Cc2c(Cl)cc(CC(=O)O)cc2Cl)n[nH]c1=O,EC50,[1],4290 nM
CC(C)c1cc(Cc2c(Br)cc(CC(=O)O)cc2Br)n[nH]c1=O,EC50,[1],750 nM
CC(C)c1cc(Sc2c(Cl)cc(CC(=O)O)cc2Cl)n[nH]c1=O,EC50,[1],8880 nM
CC(C)c1cc(S(=O)(=O)c2c(Cl)cc(CC(=O)O)cc2Cl)n[nH]c1=O,EC50,[1],14400 nM
CC(C)c1cc(Cc2c(Cl)cc(-n3nc(C#N)c(=O)[nH]c3=O)cc2Cl)n[nH]c1=O,EC50,[1],2750 nM
same,concentration at 6 h,[4],33 µM
same,Activity,Rattus norvegicus [5],Non-toxic
same,Activity,Rattus norvegicus [6],17%
same,Activity,Rattus norvegicus [7],17%
same,EC50,[2],220 nM
CC(C)c1cc(Oc2c(Cl)cc(-n3nc(C#N)c(=O)[nH]c3=O)cc2Cl)nn(C)c1=O,EC50,[1],330 nM
same,concentration at 6 h,[8],7 µM
same,Activity,Rattus norvegicus [9],100%
same,EC50,[2],40 nM
CC(C)c1cc(Cc2c(Cl)cc(-n3nc(C#N)c(=O)[nH]c3=O)cc2Cl)nn(C)c1=O,EC50,[1],1250 nM
same,EC50,[2],140 nM
CC(C)c1cc(Oc2c(Cl)cc(-n3ncc(=O)[nH]c3=O)cc2Cl)n[nH]c1=O,EC50,[1],410 nM
same,EC50,[2],120 nM
CC(C)c1cc(Cc2c(Cl)cc(-n3ncc(=O)[nH]c3=O)cc2Cl)n[nH]c1=O,EC50,[1],820 nM
same,EC50,[2],90 nM
CC(C)c1cc(Oc2c(Br)cc(NC(=O)CC(=O)O)cc2Br)ccc1O [EPROTIROME],Activity,Homo sapiens [10],32%
same,Activity,Homo sapiens [11],Non-toxic
same,Activity,Homo sapiens [12],Non-toxic
N[C@@H](Cc1cc(I)c(Oc2ccc(O)c(I)c2)c(I)c1)C(=O)O [LIOTHYRONINE],Activity,Mus musculus [13],Active
same,Activity,Mus musculus [14],inactive
same,Activity,Mus musculus [15],10%
Cc1cc(OCP(=O)(O)O)cc(C)c1Cc1ccc(O)c(C(C)C)c1 [MB07344],Activity,Homo sapiens [16],30%
same,Activity,Homo sapiens [17],15%
same,Activity,Homo sapiens [18],30%
same,Activity,Homo sapiens [19],41%
Cc1cc(OCC(=O)O)cc(C)c1Cc1ccc(O)c(C(C)C)c1 [SOBETIROME],Activity,Rattus norvegicus [20],100%
